Key:
Assay type in all cases: functional
K562 = assay: Cytotoxicity against human K562 cells assessed as cellular growth at 10 uM after 48 hrs by SRB assay
Outline: (§1)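 NCI60 single-dose screen of cells in RPMI 1640 with 5% FBS and 2 mM L-glutamine, preincubated 24 h at 37 °C, 5% CO₂. Cells were then exposed 48 h to compound added from DMSO stock. TCA-fixed, stained with 0.4% SRB in 1% acetic acid, dye solubilised in 10 mM Tris base and read at 515 nm. Growth is given as percent of untreated control.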

SW-620 = assay: Antitumor activity against human SW620 cells after 48 hrs by SRB assay; conditions: SW-620, 48 h
Outline: (§2)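 NCI60 panel cells grown in RPMI 1640 with 5% FBS and 2 mM L-glutamine, plated at 5000–40,000 cells/well and preincubated 24 h at 37 °C, 5% CO₂. Compound was added from DMSO at five concentrations, 10-fold or 1/2 log dilutions, then incubated 48 h.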

HOP-62 = assay: Antitumor activity against human HOP62 cells after 48 hrs by SRB assay; conditions: HOP-62, 48 h
Outline: (§3)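 NCI60 panel in RPMI 1640 with 5% FBS and 2 mM L-glutamine. Cells were plated at 5000–40,000/well by doubling time, held 24 h, then time-zero plates were TCA-fixed. Five concentrations (10-fold or half-log dilutions of DMSO stocks) were applied for 48 h at 37 °C, 5% CO2. Cells were fixed with cold TCA (10% final adherent, 16% suspension) and stained with 0.4% SRB. Bound dye was dissolved in 10 mM Tris and read at 515 nm. GI50, TGI and LC50 were calculated per line.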

MDA-MB-468 = assay: Antitumor activity against human MDA-MB-468 cells after 48 hrs by SRB assay; conditions: MDA-MB-468, 48 h; outline: as §3
NCI-H322M [1] = assay: Antitumor activity against human NCI-H322M cells after 48 hrs by SRB assay; outline: as §3
ACHN = assay: Cytotoxicity against human ACHN cells assessed as cellular growth at 10 uM after 48 hrs by SRB assay; outline: as §1
UACC-62 = assay: Cytotoxicity against human UACC62 cells assessed as cellular growth at 10 uM after 48 hrs by SRB assay
Outline: (§4)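 NCI-60 panel lines grown in RPMI 1640 with 5% FBS and 2 mM L-glutamine. Plated at 5000–40,000 cells/well and preincubated 24 h at 37 °C, 5% CO₂, with time-zero plates fixed in TCA. Compounds, dissolved in DMSO and diluted in medium, were applied for 48 h. Cells were TCA-fixed (10% final for adherent, 16% for suspension) and stained with 0.4% SRB in 1% acetic acid. Dye was solubilised in 10 mM Tris base and read at 515 nm; growth was expressed as a percentage of untreated control.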

IGROV-1 = assay: Antitumor activity against human IGROV1 cells after 48 hrs by SRB assay; conditions: IGROV-1, 48 h; outline: as §3
OVCAR-3 = assay: Cytotoxicity against human OVCAR3 cells assessed as cellular growth at 10 uM after 48 hrs by SRB assay; outline: as §4
HOP-92 = assay: Antitumor activity against human HOP92 cells after 48 hrs by SRB assay; conditions: HOP-92, 48 h; outline: as §3
Malme-3M = assay: Antitumor activity against human MALME-3M cells after 48 hrs by SRB assay; outline: as §3
OVCAR-8 = assay: Cytotoxicity against human OVCAR8 cells assessed as cellular growth at 10 uM after 48 hrs by SRB assay; outline: as §4
LOX IMVI = assay: Cytotoxicity against human LOXIMVI cells assessed as cellular growth at 10 uM after 48 hrs by SRB assay; outline: as §1
SF-295 = assay: Cytotoxicity against human SF295 cells assessed as cellular growth at 10 uM after 48 hrs by SRB assay; outline: as §4
HT-29 = assay: Antiproliferative activity against human HT-29 cells after 48 hrs by SRB assay; conditions: HT-29, 48 h; outline: as §3
SF-268 = assay: Cytotoxicity against human SF268 cells assessed as cellular growth at 10 uM after 48 hrs by SRB assay; outline: as §4
NCI-H226 = assay: Cytotoxicity against human NCI-H226 cells assessed as cellular growth at 10 uM after 48 hrs by SRB assay; outline: as §4
PC-3 = assay: Antitumor activity against human PC3 cells after 48 hrs by SRB assay; conditions: PC-3, 48 h; outline: as §3
SF-539 = assay: Antitumor activity against human SF539 cells after 48 hrs by SRB assay; conditions: SF-539, 48 h; outline: as §2
CCRF-CEM = assay: Cytotoxicity against human CCRF-CEM cells assessed as cellular growth at 10 uM after 48 hrs by SRB assay; outline: as §1
NCI-H322M [2] = assay: Cytotoxicity against human NCI-H322M cells assessed as cellular growth at 10 uM after 48 hrs by SRB assay; outline: as §4
SNB-75 = assay: Cytotoxicity against human SNB75 cells assessed as cellular growth at 10 uM after 48 hrs by SRB assay; outline: as §4
HCT-116 = assay: Cytotoxicity against human HCT116 cells assessed as cellular growth at 10 uM after 48 hrs by SRB assay; outline: as §1
RPMI-8226 = assay: Antitumor activity against human RPMI8226 cells after 48 hrs by SRB assay; conditions: RPMI-8226, 48 h; outline: as §3
SR = assay: Cytotoxicity against human SR cells assessed as cellular growth at 10 uM after 48 hrs by SRB assay; outline: as §4
[3] = read-out: LC50 (the source's name)
[4] = read-out: pLC50 (the source's name) (converted)

Compound: COc1cc(/C(=C2\O[C@@H]([C@H]3COC(C)(C)O3)[C@H]3OC(C)(C)O[C@@H]23)c2ccc3ccccc3c2)cc(OC)c1OC
- Activity (K562): 28.12%
- GI50 (SW-620; read-out: GI50): 4.31 µM
- CC50 (SW-620; [3]): > 100 µM
- TGI (SW-620; read-out: TGI): > 100 µM
- GI50 (SW-620; read-out: pGI50 (converted)): 4.27 µM
- CC50 (SW-620; [4]): > 100 µM
- TGI (SW-620; read-out: pTGI): > 100 µM
- GI50 (HOP-62): 9.78 µM
- TGI (HOP-62): 31.4 µM
- CC50 (HOP-62; [3]): 99.8 µM
- GI50 (MDA-MB-468; read-out: GI50): 4.02 µM
- CC50 (MDA-MB-468; [3]): > 100 µM
- TGI (MDA-MB-468; read-out: TGI): 21.1 µM
- GI50 (MDA-MB-468; read-out: pGI50 (converted)): 3.98 µM
- CC50 (MDA-MB-468; [4]): > 100 µM
- TGI (MDA-MB-468; read-out: pTGI (converted)): 20.9 µM
- GI50 (NCI-H322M [1]; read-out: GI50): 6.74 µM
- CC50 (NCI-H322M [1]; [3]): > 100 µM
- TGI (NCI-H322M [1]; read-out: TGI): > 100 µM
- GI50 (NCI-H322M [1]; read-out: pGI50 (converted)): 5.75 µM
- CC50 (NCI-H322M [1]; [4]): > 100 µM
- TGI (NCI-H322M [1]; read-out: pTGI): > 100 µM
- Activity (ACHN): 0.86%
- Activity (UACC-62): 46.5%
- GI50 (IGROV-1; read-out: GI50): 3.3 µM
- CC50 (IGROV-1; [3]): > 100 µM
- TGI (IGROV-1; read-out: TGI): > 100 µM
- GI50 (IGROV-1; read-out: pGI50 (converted)): 2.82 µM
- CC50 (IGROV-1; [4]): > 100 µM
- TGI (IGROV-1; read-out: pTGI): > 100 µM
- Activity (OVCAR-3): -6.76%
- GI50 (HOP-92): 2.67 µM
- TGI (HOP-92): 13.3 µM
- CC50 (HOP-92; [3]): > 100 µM
- GI50 (Malme-3M): 2.07 µM
- LC50 (concentration killing 50% of cells present at time zero) (Malme-3M): > 100 µM
- TGI (Malme-3M): 5.59 µM
- Activity (OVCAR-8): 18.91%
- Activity (LOX IMVI): 46.36%
- Activity (SF-295): 48.59%
- LC50 (50% net cell kill) (HT-29): > 100 µM
- GI50 (HT-29; read-out: GI50): 6 µM
- TGI (HT-29; read-out: TGI): > 100 µM
- GI50 (HT-29; read-out: pGI50 (converted)): 6.03 µM
- CC50 (HT-29; [4]): > 100 µM
- TGI (HT-29; read-out: pTGI (converted)): > 100 µM
- Activity (SF-268): -16.94%
- Activity (NCI-H226): 66.92%
- GI50 (PC-3; read-out: GI50): 5.71 µM
- CC50 (PC-3; [3]): > 100 µM
- TGI (PC-3; read-out: TGI): > 100 µM
- GI50 (PC-3; read-out: pGI50 (converted)): 5.75 µM
- CC50 (PC-3; [4]): > 100 µM
- TGI (PC-3; read-out: pTGI): > 100 µM
- GI50 (SF-539): 14.3 µM
- TGI (SF-539): 79 µM
- CC50 (SF-539; [3]): > 100 µM
- Activity (CCRF-CEM): 82.21%
- Activity (NCI-H322M [2]): 55.06%
- Activity (SNB-75): 41.12%
- Activity (HCT-116): 58.36%
- LC50 (concentration killing 50% of starting cells) (RPMI-8226): > 100 µM
- GI50 (RPMI-8226; read-out: GI50): 33.3 µM
- TGI (RPMI-8226; read-out: TGI): > 100 µM
- GI50 (RPMI-8226; read-out: pGI50 (converted)): 33.1 µM
- CC50 (RPMI-8226; [4]): > 100 µM
- TGI (RPMI-8226; read-out: pTGI (converted)): > 100 µM
- Activity (SR): 51.36%
